Rows were chosen to be rich in hits. Some 2.9% of all compounds tested hit in one or more screens of this group.
EBNA-1 inhibitor – blocks EBNA-1 binding to DNA | EBNA-1 DNA binding, fluorescence polarization | inhibition, % at 14.8 µM | 300,000 tested, 0.34% active; in the data active means inhibition above about 28%
UBC13 polyUb – human UBC13 polyubiquitination inhibition | UBC13 polyubiquitin chain formation, TR-FRET | inhibition, % at 20 µM | 330,000 tested, 0.47% active | AID 485273; in the data active means inhibition above about 45%, passing the limit was not always enough
Target sequence (P61088 whole entry, looked up): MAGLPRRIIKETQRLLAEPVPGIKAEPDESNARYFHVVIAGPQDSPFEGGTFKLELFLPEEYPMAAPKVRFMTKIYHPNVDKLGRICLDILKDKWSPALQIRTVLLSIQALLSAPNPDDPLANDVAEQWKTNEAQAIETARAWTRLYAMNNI
PfGluPho inh – PfG6PD (Plasmodium falciparum) enzyme inhibition; PfGluPho enzyme, NADPH resazurin-diaphorase fluorescence; inhibition, % at 20 µM; 350,000 tested, 0.78% active; AID 504690;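 active means inhibition reaching at least a set limit at 20 µM in the primary screen, cut at about 59% in these data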;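 further: 0% = DMSO wells with substrate and 100% = DMSO wells lacking glucose-6-phosphate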
PfM18AAP inh – PfM18AAP enzyme inhibition. recombinant PfM18AAP, H-Glu-NHMec fluorogenic cleavage. inhibition, % at 7.35 µM. 290,000 tested, 1.2% active;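 active means inhibition above the campaign mean inhibition over all tested compounds plus 3 SD, cut at about 28% in these data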;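 further: 0% = plate median of test compound wells and 100% = 2 mM ZnCl2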
Apaf1 inhib – blocks human Apaf-1 apoptosome activity | O14727 | AID 489030 | 330,000 tested, 0.71% active | reconstituted apoptosome caspase-3 activity, DEVD-Rh110 fluorescence | inhibition, % at 20 µM; active means inhibition of at least 40% at 20 µM;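 further: plate controls were DMSO wells for no effect and DEVD-CHO caspase inhibitor wells for full effect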
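Material: reconstituted apoptosome with Apaf-1, cytochrome c, caspase-9, procaspase-3, dATP / Buffer or medium: pH 7.5 Hepes buffer with CHAPS, BSA, DTT / Also added: cytochrome c with DEVD-Rh110 / Schedule: compound with Apaf-1, dATP, procaspase-3 30 min, then 50 min reaction, room temperature / Technique: rhodamine 110 fluorescence at Ex 480/Em 540 nm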
ZTA DNA inh – counter-screen for EBNA-1 inhibitors: inhibitors of Epstein-Barr virus ZTA | 320,000 tested, 0.15% active | AID 2234 | ZTA-DNA binding, fluorescence polarization | P03206 | inhibition, % at 11 µM; in the data active means inhibition above about 33%
Target sequence (P03206 whole entry, looked up): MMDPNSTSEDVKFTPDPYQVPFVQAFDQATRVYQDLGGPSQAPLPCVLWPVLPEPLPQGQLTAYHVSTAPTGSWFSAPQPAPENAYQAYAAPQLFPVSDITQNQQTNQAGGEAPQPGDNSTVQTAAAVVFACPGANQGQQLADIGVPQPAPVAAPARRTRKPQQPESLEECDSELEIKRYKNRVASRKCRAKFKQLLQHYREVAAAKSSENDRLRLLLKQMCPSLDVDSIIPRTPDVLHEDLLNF
The depositor's hits bear a star; · = not tested or not shown.

SMILES	EBNA-1 inhibitor	UBC13 polyUb	PfGluPho inh	PfM18AAP inh	Apaf1 inhib	ZTA DNA inh
CCC(CO)Oc1cc(NCc2ccc(F)cc2)c2ncn(C(C)C)c2c1 (stereo unspecified)	·	8	23	·	43*	·
CCc1nnc(NC(=O)CSc2nc3[nH]ncc3c(=O)[nH]2)s1	-6	-7	-10	31*	0	7
CCN(CC)S(=O)(=O)c1ccc2nc(CCl)[nH]c2c1	4	5	-7	-3	-3	0
COc1cccc(NC(=S)Nc2cccc3ccccc23)c1	-8	-37	12	-5	94*	-11
Cc1nnc(NC(=O)CSc2nnc(-c3ccco3)o2)s1	12	3	0	29*	-10	-4
Cc1ccc(NC(=O)c2sc3nc(N4CCOCC4)c4c(c3c2N)CCCC4)cc1	·	·	36	·	·	·
Cc1ccc(NC(=O)c2ccc(Cl)c(S(=O)(=O)N3CCc4ccccc43)c2)nc1	·	·	5	·	·	·
Cc1ccc(N=Cc2ccc(N(C)C)cc2)cc1	8	-4	11	3	-6	2
Cc1ccc(N2C(=O)C3C4C=CC(CC4)C3C2=O)cc1[N+](=O)[O-] (stereo unspecified)	0	2	-2	3	-9	-16
COc1ccc(-n2c(COc3cccc4ccccc34)nnc2SCC#N)cc1	8	6	15	29*	12	3
CCc1cccc(NC(=S)Nc2cccc3ccccc23)c1	6	-28	29	-8	79*	-6
CC(=O)NC(c1ccc(Cl)cc1)c1ccc2cccnc2c1O (stereo unspecified)	·	·	-16	·	·	·
CCOC(=O)C1CCCN(C(=O)/C(=C/c2ccco2)NC(=O)c2ccccc2)C1 (stereo unspecified)	-4	-7	-9	30*	0	1
Cc1cc(=O)n2[nH]cc(C(=O)O)c2n1	8	4	-2	29*	-23	13
c1ccc2c(C3=NNC(=NC4CC4)SC3)c[nH]c2c1	16	1	10	32*	0	6
COc1cc(-n2nnnc2SC)c(OC)cc1Cl	3	4	-1	-6	2	-10
Nc1c(NCc2ccccc2)c2ccccc2oc1=O	2	-5	-5	30*	5	4
O=C(N/N=C/c1ccc(Br)cc1)c1cc[n+](Cc2ccccc2)cc1	-5	14	-22	12	-6	-8
Cc1cccc2c3c([nH]c12)CCN(C)C3	-6	6	2	29*	2	2
CC(C)C(=O)N(c1cc2sc(=O)oc2c2ccccc12)S(=O)(=O)c1cccs1	-5	-9	74*	-37	26	14
O=C(/C=C/c1ccccc1)c1ccccc1	3	-1	21	20	2	11
CCC1(CC)C(=O)NC(=O)NC1=S	·	·	3	·	·	·
CCn1c(CSc2nc3ccccc3s2)nnc1SCC(=O)c1ccc(Cl)cc1	10	-3	4	4	6	5
CC(=O)Nc1ccc(NC(=O)C(C)OC(=O)CCCN=C2NS(=O)(=O)c3ccccc32)cc1 (stereo unspecified)	-11	-4	-14	·	-3	-2
CCOc1ccc(/C=C2\SC(=S)N(N3C(=O)C4CC4C3=O)C2=O)cc1 (stereo unspecified)	-7	-12	-4	31*	14	-18
SMILES	EBNA-1 inhibitor	UBC13 polyUb	PfGluPho inh	PfM18AAP inh	Apaf1 inhib	ZTA DNA inh
CC(=Nc1cccc(O)c1)c1sc2ccccc2c1O	6	2	-9	31*	12	6
COc1ccc(/C=C/C(=O)NC(=S)Nc2ccc(S(=O)(=O)N=C(N)N)cc2)cc1OC	58*	-22	-7	6	-37	40*
Nn1c(-c2ccco2)n[nH]c1=S	1	0	14	29*	-33	-4
Nc1nonc1NN=C1CCCCC1	-4	8	1	31*	-18	-3
S=c1[nH]ncn1/N=C/c1ccc(N2CCOCC2)cc1	6	1	29	31*	-2	13
Cc1nn(C)cc1-c1n[nH]c(=S)n1-c1ccc(Cl)cc1	-1	0	51	30*	-5	-10
CCOC(=O)c1cc2c(C)n(-c3ccc(OCC)cc3)c(C)c2cc(C(=O)OCC)c1=O	4	-3	10	4	13	-9
COc1ccccc1CNC(=O)COc1cccnc1[N+](=O)[O-]	0	-6	-1	5	-3	0
Cc1ccc(/C=c2\sc3n(c2=O)CN(c2ccc(Br)cc2)CN=3)o1	-11	-10	34	29*	10	-4
COc1ccc(NC(=O)c2cc3c(COC(C)=O)cnc(C)c3oc2=Nc2cccc(C(=O)O)c2)c(OC)c1	12	-18	68*	-14	4	-3
O=C(CSCc1ccc(Cl)cc1)N/N=C/c1ccc(Cl)cc1Cl	6	0	44	0	20	3
Cc1ccc(NC(=S)N=Nc2c(O)[nH]c3ccccc23)cc1	-2	43	-7	7	8	4
Cc1ccc2oc(-c3ccc(C)c(NC(=O)Cc4cccs4)c3)nc2c1	-6	1	-9	1	14	-3
CC1(OC(=O)C2CCCC2)C(=O)C=C2C=C(c3ccsc3)N(Cc3ccco3)C=C2C1=O (stereo unspecified)	13	-44	42	·	20	-17
